The nature of assay [1]: Tested for binding affinity against Ins(1,4,5)-P3 5-phosphatase. Set-up: species or system Homo sapiens.
A short description of assay [2]: Competitive inhibition of Inositol 1,4,5-trisphosphate 5-phosphatase. Set-up: species or system Homo sapiens.
The species named for assay [3] is Homo sapiens. In words: Tested for Ca+2 potency in human neuroblastoma cells. The format is functional. In a few lines:
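Ca2+ release from intracellular stores measured in electrically permeabilized human neuroblastoma cells; potency expressed as EC50.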

Assay [4] is filed under the species Homo sapiens. Put plainly: (§1) Competitive inhibition of human erythrocyte membrane Ins(1,4,5)P3 5-phosphatase. In a few lines: (§2)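 Ins(1,4,5)P3 5-phosphatase from human erythrocyte membrane; Ki determined by a previously described method, taken as the mean of at least three experiments.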
The nature of assay [5]: Tested for binding affinity against human erythrocyte 5-phosphatase.
Assay [6] is described as follows: Binding affinity for Inositol 1,4,5-trisphosphate kinase. In a few lines: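 Crude rat brain Ins(1,4,5)P3 3-kinase; inhibition of [3H]Ins(1,4,5)P3 phosphorylation measured; Km for Ins(1,4,5)P3 0.6 μM; Ki determined by a previously described method.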
Assay [7] is described as follows: as §1. In a few lines:
as §2

Values joined by “and” are separate entries in the source; they are usually repeats but may differ in a detail not shown here. Equal values may be shown once.

In general, Ki refers to the equilibrium dissociation constant of an inhibitor or competing ligand from its target. With `OC1C(OP(O)(O)=S)C(O)C(OP(O)(O)=S)C(O)C1OP(O)(O)=S` (configuration not stated), in assay [1], affinity was put at a Ki of 0.43 µM.

What is called EC50 is the concentration that produces a half-maximal response. As a reminder, the Km is the substrate concentration at which the rate is half of its maximum. `O=P(O)(O)O[C@@H]1[C@H](O)[C@H](O)[C@@H](OP(=O)(O)O)[C@H](OP(=O)(O)O)[C@H]1O` [INS(1,4,5)P3]: the values for the Ki in assay [2] and in assay [5] were 39 µM and 124 µM, respectively. Moreover, in the assay listed under Homo sapiens [3], the EC50 is 0.12 µM. Also, in the assay filed under Homo sapiens [4], the Km is 40 µM.

Consider `OC1C(O)C(OP(O)(O)=S)C(OP(O)(O)=S)C(O)C1OP(O)(O)=S` (stereo in doubt), for which the values for the Ki in assay [6] and in assay [7] were 1.46 µM and 1.7 µM, respectively.

`O=P(O)(O)O[C@H]1[C@H](O)[C@@H](OP(=O)(O)O)[C@H](O)[C@@H](OP(=O)(O)O)[C@H]1O` displayed a Ki in assay [2] of 45 µM.

`OC1C(O)C(OP(O)(O)=S)C(OP(O)(O)=S)C(O)C1OP(O)(O)=S` (configuration not stated): the Ki in assay [1] was 0.5 µM.

For the molecule `O=C(O)C(COP(=O)(O)O)OP(=O)(O)O` (configuration not stated), the Ki in assay [5] is 350 µM and 978 µM.

For the molecule `OC1C(O)C(OP(O)(O)=S)C(OP(O)(O)=S)C(O)C1OP(O)(O)=S` (stereo in doubt; 24), the Ki in assay [6] is 247 µM; in assay [5] it was 0.3 µM.

Values taken from ChEMBL document CHEMBL1127686, “Synthesis of selective non-Ca(2+)-mobilizing inhibitors of D-myo-inositol 1,4,5-trisphosphate 5-phosphatase” (J Med Chem, 1994).
